87 compounds from PubChem BioAssay AID463141 (The Scripps Research Institute Molecular Screening Center, 2010) can be followed below.

The whole screen tested about 330,000 compounds, of which about 350 (0.11%) were called active.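 The calls were made as follows: active = activation above the mean of all tested compounds plus 3 SD (cut at about 21% in these data); inactive = the rest.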 The entries come from a sample that favours actives as a whole.

Chain of Caspase-3 (Homo sapiens) (P42574 whole entry D9A/D28A/D175A): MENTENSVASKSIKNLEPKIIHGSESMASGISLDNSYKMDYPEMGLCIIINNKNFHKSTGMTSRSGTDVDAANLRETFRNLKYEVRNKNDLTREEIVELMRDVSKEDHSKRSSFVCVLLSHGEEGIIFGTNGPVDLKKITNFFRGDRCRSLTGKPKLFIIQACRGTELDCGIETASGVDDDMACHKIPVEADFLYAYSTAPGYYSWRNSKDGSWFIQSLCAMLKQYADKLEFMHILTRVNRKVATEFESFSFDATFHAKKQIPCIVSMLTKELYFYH

For the assay, the target named is Caspase-3 (Homo sapiens) (UniProt P42574). The experiment in a line: procaspase-3 enzyme activation – biochemical, absorbance, PC-3 D3A mutant, single concentration, primary screen (AID 463141).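 Also: 0% = DMSO alone and 100% = DMSO wells spiked with extra 5 µM PC-3 D3A.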 The note with it: recombinant procaspase-3 D3A, Ac-DEVD-pNA absorbance 405 nm; at 8.5 µM; hits give high values. A digest of the protocol:
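Assay system: Autoprocessing-dead procaspase-3 D3A mutant enzyme; also added: Ac-DEVD-pNA; doses: one concentration, 8.5 µM nominal, 0.8% DMSO; times: 1 h compound preincubation, 2 h substrate hydrolysis at 25 °C; technique: 405 nm absorbance of p-nitroaniline, reads at 0 and 120 min; measure: % activation between DMSO and enzyme-spiked controls; repeats: single replicate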
`Cc1cc(F)ccc1S(=O)(=O)Nc1ccc(C(=O)N(C)Cc2ccco2)cc1`: the activation is 12.5% (inactive). On to `O=C(NC1(C(F)(F)F)N=C2SCCN2C1=O)c1ccco1` (configuration not stated), for which the activation is 1.41% (inactive).

On to `CN1CCN(CCCNC(=O)c2ccc(/C=C3\Oc4ccccc4N(Cc4ccc(Cl)cc4)C3=O)cc2)CC1`, for which the activation is 38.4% (active). For the compound `O=C1c2ccccc2C(O)N1Cc1ccccc1Cl` (configuration not stated), the activation was -2.13% (inactive). Consider `O=C(CSCc1ccccc1Cl)NNC(=O)c1ccccc1`, for which the activation is -5.37% (inactive).

Turning to `O=C1[C@H]2[C@@H](c3ccc(F)cc3)N3C(=O)N(c4ccc(C(F)(F)F)cc4)C(=O)[C@@]3(Cc3ccccc3)[C@H]2C(=O)N1C1CCCCC1`, the activation is 5.91% (inactive). On to `c1ccc2cc(CCCc3cc4ccccc4cn3)ncc2c1`, for which the activation is -5.39% (inactive). With `ONC(=Nc1ccc(Cl)cc1)c1ccccc1Cl`, the activation is 4.43% (inactive). Regarding `O=C(COC(=O)C1CC2CCCC(C1)C2=O)NC(=O)c1ccccc1` (configuration not stated), the activation was -4.78% (inactive). Consider `O=C(CCNc1n[nH]c(=O)[nH]c1=O)N/N=C\c1ccc(Br)cc1`, for which the activation is -3.48% (inactive).

Turning to `CN(CCc1ccccn1)C(=O)c1ccc(OC2CCN(CCc3ccccc3)CC2)cc1`, the activation was -3.49% (inactive). Take `COc1ccc(Nc2ncc(C(=O)N3CCN(c4ccccc4OC)CC3)c3ccccc23)cc1`: the activation was 30.4% (active).

`CCOc1ccccc1NC(=O)C1CCCN(S(=O)(=O)c2ccccc2)C1` (configuration not stated): the activation was 2.37% (inactive).

For the compound `N#Cc1c(NCCO)ccc([N+](=O)[O-])c1NCCO`, the activation was 3.1% (inactive). Turning to `COC(=O)c1sc(N)c(C(=O)OC)c1COC(=O)CNS(=O)(=O)c1ccc(C)cc1`, the activation was 3.17% (inactive). Next, `CC(=O)c1ccc(N=C2SCCCN2C(=O)C2CCCCC2)cc1`: 8.2% (inactive). As to `CC(OC(=O)c1ccc2noc(-c3ccccc3)c2c1)C(N)=O` (configuration not stated), the activation is -2.76% (inactive). Consider `CN(C)c1ccc(C=NCCc2ccc(S(N)(=O)=O)cc2)cc1`, for which the activation was 8.03% (inactive). In the case of `CCc1ccc2oc(-c3ccc(N)cc3)nc2c1`, the activation was 5.03% (inactive). With `CSc1ccc(/C=C/C(=O)NC23CC4CC(CC(C4)C2)C3)cc1`, the activation is 2.05% (inactive). For `COC(=O)c1ccc(CNC(=O)C2CCC(=O)N(Cc3ccccn3)C2)cc1` (configuration not stated), the activation is 4.62% (inactive). For the compound `COc1ccc(NS(=O)(=O)c2ccc(C)c(C(=O)N(C)Cc3ccc(OC)cc3OC)c2)cc1`, the activation is 10.5% (inactive). As for `COC(=O)c1cc(OC)c(OC)cc1NC(=O)C1CCCO1` (configuration not stated), the activation is -0.83% (inactive). Next, `O=C(CCNS(=O)(=O)c1ccccc1C(F)(F)F)Nc1ccncc1`: 1.72% (inactive); `C[C@@H]1CN([C@H](C)CO)C(=O)c2cc(NC(=O)NC3CCCCC3)ccc2O[C@H]1CN(C)S(C)(=O)=O`: -10.4% (inactive); `COc1cc(/C=C/C(=O)OCC(=O)Nc2cccc(Oc3ccccc3)c2)ccc1O`: -1.86% (inactive).

As for `CCC(C)(C)NC(=O)c1cc([N+](=O)[O-])ccc1N1CCCCC1`, the activation was -7.67% (inactive). Take `CCN(c1ccc2c(c1)OCO2)S(=O)(=O)c1cc(Br)cc2c1N(C(=O)C1CC1)CC2`: the activation was 5.06% (inactive).

With `O=C(c1ccc(N2CCOCC2)c([N+](=O)[O-])c1)N1CCN(S(=O)(=O)c2cccs2)CC1`, the activation is -3.64% (inactive).

Regarding `COCCCNC(=S)N(Cc1ccccc1)Cc1ccc(F)cc1`, the activation was -1.61% (inactive). For `CC(=O)Nc1ccc(NC(=O)C(C)OC(=O)c2ccccc2C(=O)c2ccc(Cl)c([N+](=O)[O-])c2)cc1` (configuration not stated), the activation was -0.74% (inactive). Consider `CC(=O)N1Cc2ccccc2CC1C(=O)O` (configuration not stated), for which the activation was 2.69% (inactive). For the compound `COC(=O)C1=C(C)N(C(C)c2ccccc2)C(=O)/C1=C\c1ccco1` (configuration not stated), the activation is 1.04% (inactive). On to `O=C(Nc1ccccc1Cl)/C(Cl)=C(\Cl)S(=O)c1ccccc1` (configuration not stated), for which the activation was -26.7% (inactive). Next, `Cn1cc(CCC(=O)NCc2ccc3c(c2)OCO3)c2ccccc21`: 11.3% (inactive); `CCN(CC)S(=O)(=O)c1ccc(Cl)c(C(=O)NC(C)C(c2cccs2)N2CCCC2)c1` (configuration not stated): 0.02% (inactive). As for `Fc1ccc(N2N=C(c3cccs3)CC2c2ccco2)c(F)c1` (configuration not stated), the activation was 40% (active).

`O=C(Nc1cccc2ccccc12)c1onc2c1CCCC2`: the activation is 2.73% (inactive). Next, `COCCNC(=S)Nc1cc(S(=O)(=O)N2CCOCC2)ccc1N1CCCCC1`: -18.3% (inactive); `COCc1c(C(=O)N/N=C\c2cccnc2)nnn1-c1nonc1N`: 0.8% (inactive); `COc1ccc(CNC(=O)c2ccc(NS(=O)(=O)c3ccc4[nH]c(=O)[nH]c4c3)cc2)cc1OC`: -5.34% (inactive). `CCC(=O)Nc1c(C)n[nH]c1C`: the activation was -3.68% (inactive). Take `CC(=O)Oc1ccccc1C1=NN(C(C)=O)C(c2ccccc2)C1` (configuration not stated): the activation was 1.13% (inactive). On to `CCCc1nc2c(C)cc(-c3nc4ccccc4n3C)cc2n1Cc1ccc(-c2ccccc2C(=O)O)cc1`, for which the activation is 5.04% (inactive). Next, `CN(C)C(=O)N=NC(=O)N(C)C`: -12.2% (inactive). For the compound `COc1ccc2[nH]c3c(c2c1)CCN1C(=O)C(CC(=O)NCCc2ccccn2)C[C@H](C(=O)N2CCOCC2)[C@@]31C` (some centres not stated), the activation was 0.02% (inactive).

With `CCOc1ccc2nc(NCCNS(=O)(=O)c3ccccc3)c(C#N)cc2c1`, the activation is 27.3% (active). Turning to `COc1ccc(/C=N/Nc2nc(-c3ccc(C)cc3)c(C#N)c(=O)[nH]2)cc1`, the activation is 8.75% (inactive). With `O=P(c1cccs1)(c1cccs1)c1cccs1`, the activation is -8.39% (inactive). Consider `CCC(C)N1CC(=O)N2Cc3[nH]c4ccccc4c3C[C@H]2C1=O` (some centres not stated), for which the activation was 0.63% (inactive). On to `O=C(NCC(=O)N(c1ccccc1)C(C(=O)NCC1CCCO1)c1ccccc1)c1cccs1` (configuration not stated), for which the activation was -3.61% (inactive).

For `COc1ccc(C2CC(c3cccs3)=NN2c2ccccc2)cc1` (configuration not stated), the activation was -24.6% (inactive). Next, `CC(C)NC(=S)N1CCN(S(C)(=O)=O)CC1`: 9.6% (inactive). Next, `Cc1ccc(S(=O)(=O)NNC(=S)NC(C)(C)C)cc1`: 9.08% (inactive). Regarding `Cc1ccc(Cl)cc1NC(=O)C1CCN(S(C)(=O)=O)CC1`, the activation was -5.8% (inactive).

In the case of `COc1ccc(/C=N/Nc2ccccc2C(=O)O)cc1`, the activation was 1% (inactive). For `COc1ccccc1C(=O)N1CCN=C1SCc1cccnc1`, the activation was -6.62% (inactive). For `CCc1c(C)c2ccc(OC3CCCCC3=O)cc2oc1=O` (configuration not stated), the activation is 3.96% (inactive). In the case of `COc1ccccc1C1C(C#N)=C(N)Oc2c1c(-c1ccccc1)nn2-c1ccccc1` (configuration not stated), the activation is 3.18% (inactive). Turning to `Cn1nc([N+](=O)[O-])nc1Sc1ccc(C(C)(C)C)cc1`, the activation was -0.3% (inactive). With `O=C(CSC1=NS(=O)(=O)c2cc(F)ccc2N1)Nc1ccccc1F`, the activation was -6.67% (inactive). Take `Cn1cnc([N+](=O)[O-])c1Sc1n[nH]c(N)n1`: the activation was 6.6% (inactive). Consider `COc1ccccc1N=Cc1c(O)c2ccccc2oc1=O`, for which the activation was 26.5% (active). Next, `COC(=O)Cc1c(C)c2ccc(OCC(=O)NCc3ccc4c(c3)OCO4)cc2oc1=O`: 0.37% (inactive); `O=C(CN1CCC(O)(c2cccc(C(F)(F)F)c2)CC1)NCCc1ccccc1`: 2.72% (inactive).

For `Oc1ccccc1C1=NN(c2ccccc2)C(c2ccccc2)C1` (configuration not stated), the activation is 32.8% (active). Turning to `COc1ccccc1N=C(C)C1=C(O)COC1=O`, the activation was -3.88% (inactive).

`COc1ccc(/C=N/Nc2nc3ccccc3c(=O)[nH]2)cc1`: the activation is 30.4% (active). Next, `CC(=O)c1ccc(NC(=O)C(C)N(C)CC(=O)Nc2ccccc2Cl)cc1` (configuration not stated): -3.65% (inactive); `COc1cc(CN2CCN(Cc3ccc(C)cc3)CC2)c([N+](=O)[O-])cc1OC`: 8.01% (inactive); `O=C(NCc1cccnc1)Nc1cccc(NC(=O)NCc2cccnc2)c1F`: 2.89% (inactive).

With `CC(C)OCCCNC(=O)CN1C(=O)/C(=C/c2ccccc2F)Oc2ccccc21`, the activation is -1.27% (inactive).

Regarding `CC(NC(=O)c1ccccc1C(=O)O)c1ccc(-n2ccnc2)cc1` (configuration not stated), the activation was -0.91% (inactive). Next, `Oc1ccc(-c2onc3ccc(Cl)cc23)cc1`: -12.8% (inactive); `O=C(CCN1CCN(C/C=C/c2ccccc2)CC1)Nc1ccccc1Cl`: 8.05% (inactive); `CN(C)/C=C(/C(=O)c1ccc(F)cc1)S(=O)(=O)c1ccc(F)cc1`: 2.38% (inactive). `NC(=O)c1nsc(C(=O)N(CCCN2CCOCC2)C(C(=O)NC2CCCCC2)c2ccc(Cl)cc2)c1N` (configuration not stated): the activation was -8.01% (inactive). As to `O=C(NCc1ccccn1)Nc1ccc(Cl)cc1`, the activation was -0.71% (inactive). Next, `Cc1ccc(C(=O)CN2C(=O)NC3(CCc4ccccc43)C2=O)c(C)c1` (configuration not stated): 6% (inactive); `COc1cc(N=Cc2c(O)c3ccccc3oc2=O)c(OC)cc1Cl`: 3.99% (inactive); `COc1ccc(-c2noc(CCC(=O)N3CCN(c4cccc(C)c4)CC3)n2)cc1`: -0.7% (inactive). Next, `Cc1ccc(NC2CCCN(C(=O)CCc3cn[nH]c3)C2)cc1C` (configuration not stated): 8.07% (inactive). For `COc1cc(NC(=O)c2ccc(-c3csc(C)n3)cc2)c(OC)cc1Cl`, the activation is 3.93% (inactive). On to `CCCc1cc(=O)[nH]c(SCC(=O)Nc2ccc(C(=O)Nc3ccccc3OC)cc2)n1`, for which the activation was 0.24% (inactive). Consider `COc1ccccc1N1CCN(C(=O)c2cn(-c3ccccc3)nc2-c2cccnc2)CC1`, for which the activation is -2.98% (inactive). Next, `CC(C)C[C@H](NC(=O)[C@@H]1O[C@H]1C(=O)O)C(=O)NCCCCN=C(N)N`: 2.62% (inactive); `CN1CCCN(C(=O)C2CCCCC2)CC1`: 5.38% (inactive).
